Consider two compounds from publication PMC6401406 (Theranostics, 2019).

Data set [1] is classed as in vivo, Sprague-Dawley rats. The note with it: for Tmax: male, Sprague-Dawley, rat, iv, 30 mg/kg. In short, it runs like this:
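Male 8-week-old Sprague-Dawley rats were acclimated ≥1 week, fasted 12 h, then given a single i.v. 30 mg kg-1 dose. Lung, liver, kidney, spleen, heart and heparinized plasma were collected at 0, 10, 30, 60, 120 and 240 min. Organs were saline-washed and stored at -80 °C. Sections underwent MALDI MSI with internal-standard correction; homogenates underwent LC-MS/MS. Identity was confirmed by accurate mass and tandem MS. Mean ± SD, three animals.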

For data set [2] the following is noted: cited from earlier work.
The conditions of data set [3]: cited from earlier work. This is another data set of the same source.

Like-named read-outs stand apart in the source and are kept apart here.

In the case of demethylated tetrandrine, in data set [1] (rat liver after i.v. tetrandrine 30 mg kg^-1), the “Time of maximum concentration of demethylated metabolite in liver” value turned out to be 4 h. Moreover, in data set [1] (rat liver after i.v. tetrandrine, MALDI MSI, accurate mass and tandem MS), the “Detection of metabolite in liver tissue” value is “detected”.

`COc1ccc2cc1Oc1ccc(cc1)C[C@H]1c3cc(c(OC)cc3CCN1C)Oc1c(OC)c(OC)cc3c1[C@H](C2)N(C)CC3` [tetrandrine, Tetrandrine]: in data set [2], the Relatively non-toxic dose result is listed as “up to 90 mg kg^-1 body weight”. Moreover, the values for the Tmax in data set [1] (kidney), in data set [1] (liver) and in data set [1] (lung) were 30 min, 120 min and 10 min, respectively. For the same compound, in data set [1] (rat kidney, 60 min post-dose, 3D MALDI imaging), the Distribution within kidney result is given as “mainly distributed in the cortex of kidney”. The “Half-life (t1/2) in blood versus heart” value in data set [3] (after i.v. administration) was “generally similar”. Further, the “Uptake efficiency in spleen versus other tissues” value in data set [3] is reported as “higher in spleen than other tissues”. In addition, the Tmax in spleen in data set [3] (post-dose, spleen) is 270 min.
